This is a sample that favours compounds with a hit; in the whole collection about 3.1% have one here.
A1 inh: inhibitors of the anti-apoptotic protein A1, read as caspase activation | MEF A1-2A-BIM cells, Caspase-Glo 3/7 luminescence, 3 h; percent of clofoctol response, vehicle zero | AID 2462 | caspase activation, % (concentration not given with the values) | 330,000 tested, 0.066% active;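 active = over half of replicate activation scores above 10%, or exactly half above 10 with the replicate mean above 10; inconclusive = replicate mean below 10 yet half the replicates above 10; inactive = over half of replicates below 10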
T cruzi repl: T. cruzi replication inhibition | 300,000 tested, 1.4% active | inhibition, % (test concentration not listed) | T. cruzi beta-gal in NIH3T3, luminescence, 90 h;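 active = mean inhibition across valid replicates above about 55%, limit read from the data; inconclusive = mean below that limit but half or more replicates reach it; inactive = mean below it, under half of replicates reach it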;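 note: signal also drops with host cell toxicity which is not excluded here; 0% = plate median of DMSO wells and 100% = zero luminescence signal; higher percent means less beta-gal luminescence so fewer parasites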
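System – NIH/3T3 host cells with β-galactosidase reporter T. cruzi · Doses – single 50 nL compound addition per well in DMSO · Reagent – 5000 T. cruzi trypomastigotes/well · Medium – Low-serum DMEM with 2% FBS · Timing – ≥90 h infection period, 3 h prior cell attachment · Evaluation – parasite load inhibition, % · Technique – GalScreen luminescence, 60 min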
Beta apoptosis: blocks beta cell apoptosis; INS-1E cytokine-induced death, ATP luminescence, 48 h; percent of positive-control rescue, neutral wells zero; 300,000 tested, 0.8% active; protection from apoptosis, % (test concentration not listed);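 active = Every replicate reaches about 75%, or at least half do and their mean reaches it too, limit read from the data; inconclusive = At least half of replicates reach the limit but their mean does not; inactive = Under half of replicates reach the limit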;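 note: 0% = cytokine-treated negative control wells and 100% = positive control rescue; higher means more ATP so stronger rescue from cytokine killing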
H9c2 TAG inh: triacylglycerol accumulation inhibition; H9c2 cells, Nile Red lipid (TAG) fluorescence; cells loaded with 200 µM oleic acid; inhibition, % at 12.5 µM; 230,000 tested, 0.66% active; AID 651582;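 active = pattern-corrected inhibition of lipid staining of at least 50% with the nuclear-stain viability signal not falling by more than 50%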;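 note: 0% = DMSO wells and 100% = triacsin C control wells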
CSC inhib: cancer stem cell inhibition; AID 2717; cancer stem cell-like cells viability, luminescence; inhibition, % at 7.5 µM; 300,000 tested, 1.1% active; in the data active = inhibition above about 75%; inconclusive = no clear call, values can overlap the other calls; tested in HMLE shEcad cells
Calb FLC: affects C. albicans growth with fluconazole. C. albicans CaCi-2 + fluconazole, Alamar Blue growth, 48 h. growth inhibition, % (no concentration beside the values). 300,000 tested, 0.57% active;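 active = growth inhibition above about 58% in most replicates, limit read from the data, passing the limit was not always enough; inconclusive = exactly half the replicates above a set limit; inactive = most replicates below a set limit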;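 note: all wells also contain fluconazole at 8 µg/ml as a sub-toxic cotreatment; 0% = median of DMSO wells and 100% = median of geldanamycin control wells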
An asterisk follows results filed as active; ? = inconclusive; . = not tested or not shown.

SMILES	A1 inh	T cruzi repl	Beta apoptosis	H9c2 TAG inh	CSC inhib	Calb FLC
COCCn1cnc2c(c1=O)c1nc3ccccc3nc1n2/N=C/c1cccc(OC)c1	-1	26	45	27	18	23
CCCCn1c(N)c(N(Cc2ccccc2OC)C(=O)CCC(C)C)c(=O)[nH]c1=O	0	10	1	.	-15	-2
CC(=O)Oc1ccc2c(=O)c(-c3nc4ccccc4s3)coc2c1	-8	-10	-1	1	84*	89*
COc1ccc(C)cc1NC(=O)c1nnn(Cc2cc(C)ccc2C)c1N	0	2	-13	-11	42	-15
O=C(NCCO)c1nc(C(=O)c2ccc(Cl)cc2)c2ccccc2n1	-1	.	-5	4	10	.
COc1ccc(-c2nnc(NC(=O)c3cc(Cl)ccc3Cl)o2)cc1	0	8	7	-6	22	83*
O=C(Nc1ccc(C(O)(C(F)(F)F)C(F)(F)F)cc1)c1ccc(Cl)c([N+](=O)[O-])c1	0	21	47	18	87*	-1
Cc1ccc(NC(=O)N(Cc2cccnc2)Cc2ccco2)cc1C	1	67*	-6	.	0	22
O=[N+]([O-])c1ccc(Sc2cccc[n+]2[O-])c2nonc12	.	43	.	102*	.	1
CSc1c(SCc2ccccc2)cnn(-c2ccccc2)c1=O	1	-6	-4	.	79*	1
C=CCn1c(COc2ccccc2)nnc1SCC(=O)N/N=C/c1ccc(C)cc1	0	-8	-8	8	7	-3
CCCCCCCCCC(=O)N/N=C(\C)c1cccnc1	1	62*	2	-25	13	-22
c1ccc(COc2ccccc2CNC2CCCC2)cc1	2	12	2	6	-14	-24
O=C(NCCc1ccc(Cl)cc1)C(=O)c1c[nH]c2ccccc12	0	2	2	.	-7	-9
CCN1CCN(C(c2ccc(C(F)(F)F)cc2)c2ccc3cccnc3c2O)CC1 (stereo not given)	1	40	86*	.	104*	-2
C[C@@]12CCC=C[C@H]1[C@H](c1ccc(F)c(/C=C/c3ccccc3)c1)N(Cc1ccccc1)C2=O	1	19	6	-2	94*	-1
C#CCN1C(C)=CC(=O)[C@@H](O)[C@H]1c1ccccc1Br	.	.	.	-3	.	.
C[C@@H]1CN([C@H](C)CO)C(=O)Cc2cc(NS(=O)(=O)c3ccc(F)cc3)ccc2O[C@H]1CN(C)Cc1ccc(C(=O)O)cc1	0	.	1	1	.	.
COc1ccc(-c2nnc(Nc3nc4c(OC)cccc4s3)o2)c(OC)c1	-2	41	.	.	.	101*
O=C(Cn1cc([N+](=O)[O-])ccc1=O)NCC1COc2ccccc2O1 (stereo not given)	.	.	.	-2	.	.
O=[N+]([O-])c1ccc(C2=NN(CCO)C(=Nc3ccc(OC(F)(F)F)cc3)SC2)cc1	0	9	-10	7	89*	0
Cc1ccc2[nH]c(=O)c(C(c3nnnn3C(C)(C)C)N(Cc3ccco3)CC3CCCO3)cc2c1 (stereo not given)	0	60*	1	.	-3	16
CN1CCN(c2ccc(S(=O)(=O)N3CCCCC3)cc2NC(=O)COc2ccc([N+](=O)[O-])cc2)CC1	0	58*	2	10	10	1
CCS(=O)(=O)N1CCC(C(=O)Nc2ccc(C(C)=O)cc2)CC1	0	-19	-1	.	6	1
CCOC(=O)NC(=O)/C(C#N)=N\Nc1ccc(Cl)cc1	0	5	.	2	-7	-2
SMILES	A1 inh	T cruzi repl	Beta apoptosis	H9c2 TAG inh	CSC inhib	Calb FLC
COc1ccc2[nH]c(C(=O)N/N=C/c3ccccc3OC)cc2c1	-1	-8	1	.	37	3
O=C(/C=C/c1ccc2c(c1)OCO2)NCCSCc1ccc(Cl)cc1	0	-6	-3	-9	93*	-3
Cc1cccc(N=Nc2c(C)[nH]n(C(N)=S)c2=O)c1C	-6	-2	28	.	-7	105*
COc1ccc(C(CCN)c2ccc3c(c2)OCO3)cc1 (stereo not given)	0	60*	-1	.	14	-5
CN(CCOc1ccc(Cl)cc1)C(=O)c1cc(S(=O)(=O)N2CCOCC2)ccc1N1CCCC1	0	.	6	-12	.	.
O=C(NNc1ccccc1)C(=O)NNS(=O)(=O)c1ccc(CCCl)cc1	0	72*	0	-12	105*	86*
Cc1ccc(C(=O)COC(=O)COc2ccccc2[N+](=O)[O-])s1	0	.	-5	-9	-13	.
Cc1cc(C)nc(N/N=C/c2cccc([N+](=O)[O-])c2)n1	-1	-21	-1	7	-6	13
O=C(Nc1ccc(Cl)c(S(=O)(=O)N2CCCCC2)c1)c1cccnc1	-1	.	-2	9	.	.
C=CC[C@@H](CC(=O)N(CCO)Cc1ccccc1)C(=O)N[C@@H](C)COC(=O)[C@@H](CC=C)Cc1ccc(F)cc1	1	.	-2	22	.	.
Cc1cccc(C(=O)NC(=S)NNC(=O)c2ccc(Cl)cc2)c1	0	21	3	0	37	-3
CCOc1ccc(NC(=O)C2C3C=CC4(O3)C2C(=O)N(Cc2cccnc2)C4C(=O)NC2CCCCC2)cc1 (stereo not given)	1	1	-6	.	-11	-3
COc1ccc(C(=O)/C(C#N)=N/Nc2ccccc2[N+](=O)[O-])cc1	0	-37	27	.	-3	0
COc1ccc(N2Cc3ccc(C(=O)N/N=C\c4ccc(O)cc4O)cc3C2)cc1	0	4	13	.	91*	93*
C/C(=N\N1C(=O)c2ccccc2NC1c1ccco1)c1ccccc1O (stereo not given)	0	61*	99*	20	-5	33
O=C(NCC(c1cccnc1)N1CCN(c2ccccc2F)CC1)OCc1ccccc1 (stereo not given)	0	56*	4	.	20	-17
CCCC(=O)NC(NC(=S)Nc1ccc(S(N)(=O)=O)cc1)C(Cl)(Cl)Cl (stereo not given)	0	-9	-6	.	-10	3
O=S(=O)(Nc1ccc(-c2nnc(SCc3ccc(Cl)cc3)o2)cc1)c1ccccc1	0	6	-11	.	92*	-5
CCOc1ccc(Nc2cc(C)nc3nc(C)nn23)cc1	5.2*	5	-1	3	-14	6
CCOc1cc(/C=N/N=C(\N)c2nonc2N)cc(Br)c1OCc1cccc2ccccc12	6.4*	8	24	39	15	-4
CC(=O)/C(N=Nc1cccc(C(F)(F)F)c1)=C(\C)O	1	0	-4	-3	1	15
COc1ccc(C(NC(=O)C(C)C)c2ccc3cccnc3c2O)cc1 (stereo not given)	-1	54	104*	92	104*	86*
CCn1c(Cl)c(C=O)s/c1=N\S(=O)(=O)c1ccccc1	56*	55*	117*	85*	?	3

Screening results from PubChem BioAssay.
